Here are results for 24 compounds from ChEMBL document CHEMBL1138258, “Optimizing cell permeation of an antibiotic resistance inhibitor for improved efficacy” (J Med Chem, 2007).

As a reminder, the MIC is the lowest concentration that inhibits growth of the organism. By pKa is commonly meant the pH at which an ionisable group is half protonated.

The subject of one series is Escherichia coli. The series can be described thus: Antibacterial activity against Escherichia coli K12 JM109 overexpressing beta-lactamase. The format is functional. In outline: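 Broth microdilution in Mueller Hinton broth against E. coli K12 JM109 overexpressing AmpC from a heat-sensitive pOGO plasmid. Ampicillin MIC determined with and without boronic acids; final inoculum 5 × 10^5 CFU/mL; DMSO below 5%.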

Series [1] in a line: Dissociation constant, pKa of the compound. Format: physicochemical. A digest of the protocol: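 UV spectrophotometric determination on 10^-4 M aqueous solutions, by two methods. First, spectra were recorded at pH between 2 and 12 with ionic strength fixed at 0.01. Second, solutions at pH 2 (0.5 N HCl) were titrated with 0.5 N NaOH up to pH 12. pKa was derived with the Henderson-Hasselbalch equation and absorption-spectra extrapolation.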

With `O=CN(C=O)Cc1ccc2sc(B(O)O)cc2c1`, in the series with Escherichia coli, the MIC is 92 µM. Besides, the pKa in series [1] amounted to 6.39. As to `OCCN(CCO)Cc1ccc2sc(B(O)O)cc2c1`, the pKa in series [1] came out at 6.39. Regarding `O=CNCc1ccc2sc(B(O)O)cc2c1`, in series [1], the pKa came out at 6.6. `O=[N+]([O-])c1cccc(NCc2ccc3sc(B(O)O)cc3c2)c1` had an MIC in the series with Escherichia coli of 78 µM. The pKa in series [1] was 6.39. Consider `OB(O)c1cc2cc(CNc3ccc(C(O)(C(F)(F)F)C(F)(F)F)cc3)ccc2s1`, for which the pKa in series [1] came to 6.39. On the same count and under the same terms, the same measure for `OB(O)c1cccc(NCc2ccc3sc(B(O)O)cc3c2)c1`: 6.39.

Consider `CC(=O)c1ccc(NCc2ccc3sc(B(O)O)cc3c2)cc1`, for which the MIC against Escherichia coli stood at 314 µM. Besides, the pKa in series [1] is 6.39.

In series [1], `O=C(O)c1cccc(NCc2ccc3sc(B(O)O)cc3c2)c1` returned a pKa of 6.39. `O=C(O)CNCc1ccc2sc(B(O)O)cc2c1` came in with an MIC with Escherichia coli of 92 µM. This compound yielded a pKa in series [1] of 6.39. For `Nn1cn[n+](Cc2ccc3sc(B(O)O)cc3c2)c1` the same measures were 117 µM and 6.39. For `OB(O)c1cc2cc(CSc3ccccc3)ccc2s1` the same measures were 84 µM and 6.39. As for `OB(O)c1cc2cc(COCc3ccccc3)ccc2s1`, the pKa in series [1] is 6.39. The same measure, in the same setting: the same measure for `OB(O)c1cc2cc(COc3ccc(Cl)c(Cl)c3)ccc2s1`: 6.39. In the series on Escherichia coli, `Cc1ccc2sc(B(O)O)cc2c1` came in with an MIC of 117 µM. This compound also displayed a pKa in series [1] of 6.39. With `OB(O)c1cc2ccccc2s1`, in the series with Escherichia coli, the MIC was determined as 359 µM. Moreover, the pKa in series [1] worked out at 6.39.

Consider `OB(O)c1cc2cc(CNc3ccc(N4CCOCC4)cc3)ccc2s1`, for which the pKa in series [1] is 6.39.

As to `OB(O)c1cc2cc(Cn3ccnc3)ccc2s1`, it took 94 µM to inhibit growth with Escherichia coli (MIC). This compound also registered a pKa in series [1] of 6.39. In series [1], `OCc1ccc2sc(B(O)O)cc2c1` had a pKa of 6.39. Same read-out and setting: the figure for `OB(O)c1cc2cc(COc3ccccc3)ccc2s1` is 6.39. Take `OB(O)c1cc2cc(CNc3ccc(Cl)c(Cl)c3)ccc2s1`: the minimal inhibitory concentration (MIC) in the series on Escherichia coli worked out at 147 µM. Moreover, the pKa in series [1] came to 6.39. `COc1ccc(NCc2ccc3sc(B(O)O)cc3c2)cc1OC`: the pKa in series [1] came to 6.39. In the case of `OB(O)c1cc2cc(CBr)ccc2s1`, the pKa in series [1] came to 6.39. The same measure, in the same setting: the figure for `OB(O)c1cc2cc(CN3CCNCC3)ccc2s1` is 6.39.

The compound `CC1(C)S[C@@H]2[C@H](NC(=O)[C@H](N)c3ccccc3)C(=O)N2[C@H]1C(=O)O` [AMPICILLIN] came in with an MIC in the series with Escherichia coli of 512 µg/mL.
